This is an account of results in the array DNA melting data of Ke et al. (doi:10.1101/2024.01.08.574731).

Series [1] can be described thus: melting temperature; fluorescence melt of hairpins on a sequencing array, two-state fit, raised by 9.35 °C to match UV melts. To be noted: sodium 0.088 M. In short, it runs like this: (§1)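 Melting temperature and folding enthalpy were obtained by bootstrapped two-state fitting. Fits used Cy3 fluorescence of library hairpins with annealed Cy3 and quencher oligos on a sequenced MiSeq flow cell, imaged in 50 mM Na-HEPES pH 8.0, 25 mM NaCl in 2.5 °C steps up to 60 °C and normalised to pre-quench Cy3 and control constructs. Four replicates were combined by inverse-variance weighting, and fitted temperatures were raised by 9.35 °C to match UV melts.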

Series [2] can be described thus: folding enthalpy; higher = less favourable; fluorescence melt of hairpins on a sequencing array, two-state fit. Particulars: sodium 0.088 M. The gist of the method: as §1

GGATTTACGAAAGTATCC (((..(((....)))))): the Tm in series [1] was 31 °C. Also, the folding enthalpy in series [2] is -21 kcal/mol.

With GGATTTCGAAAGAATCC (((.(((....)))))), the Tm in series [1] was 41.3 °C. In series [2], the folding enthalpy is -28.8 kcal/mol.

Take GGATTTGGAAACAAATCC (((((((....))))))): in series [1], the Tm came to 58.2 °C. Further, the folding enthalpy in series [2] is -44.3 kcal/mol.

Turning to GGATTTGGAAACAAATTC (.(((((....))))).), the Tm in series [1] stood at 40.1 °C. Further, the folding enthalpy in series [2] was -28.1 kcal/mol.

On to GGATTTTCGAAAGAATCC (((..(((....)))))), for which the Tm in series [1] is 31.4 °C. Also, in series [2], the folding enthalpy was -17.7 kcal/mol.

Turning to GGCAAACGAAAGTTAGCC (((.(((....))).))), in series [1], the Tm worked out at 54.9 °C. Besides, the folding enthalpy in series [2] is -25.1 kcal/mol.

Take GGCAAACGAAAGTTGCC (((.(((....)))))): the Tm in series [1] worked out at 59.6 °C. Besides, the folding enthalpy in series [2] was -33.3 kcal/mol.

Take GGCAAAGAAATTTGCC ((((((....)))))): the Tm in series [1] came to 56 °C. In addition, the folding enthalpy in series [2] is -36.8 kcal/mol.

For the sequence GGCAACACGAAAGTGGCC (((..(((....)))))), the Tm in series [1] was found to be 52.6 °C. Besides, in series [2], the folding enthalpy was -37.4 kcal/mol.

For the sequence GGCAACCGAAAGGTGGCC (((.(((....))).))), the Tm in series [1] turned out to be 67.7 °C. The folding enthalpy in series [2] is -35 kcal/mol.

For GGCAACGAAAGTTAAGCC ((((((....)))..))), the Tm in series [1] came to 45.7 °C. Also, the folding enthalpy in series [2] was -24 kcal/mol.

In the case of GGCAACGAAAGTTACGCC ((((((....)))..))), the Tm in series [1] is 44.4 °C. Moreover, the folding enthalpy in series [2] is -24.2 kcal/mol.

As to GGCAACGAAAGTTATGCC ((((((....)))..))), the Tm in series [1] is 46.3 °C. Moreover, the folding enthalpy in series [2] is -24.2 kcal/mol.

Consider GGCAACGGAAACACTGCC ((((..(....)..)))), for which the Tm in series [1] came to 29.7 °C. In addition, the folding enthalpy in series [2] was -15 kcal/mol.

Turning to GGCAACGGAAACATCGCC (((.(.(....).).))), the Tm in series [1] was found to be 24.5 °C. The folding enthalpy in series [2] is -16.7 kcal/mol.

In the case of GGCAACGGAAACGTCGCC (((.(((....))).))), the Tm in series [1] was 52.8 °C. Besides, in series [2], the folding enthalpy is -46.8 kcal/mol.

For the sequence GGCAAGCGAAAGCTGCC (((.(((....)))))), the Tm in series [1] was 68.9 °C. In series [2], the folding enthalpy was -33.4 kcal/mol.

As for GGCAAGGCGAAAGCCGCC (((..(((....)))))), in series [1], the Tm was 59.6 °C. Besides, the folding enthalpy in series [2] is -13.6 kcal/mol.

In the case of GGCAATCGAAAGATAGCC (((.(((....))).))), in series [1], the Tm turned out to be 52.7 °C. Moreover, in series [2], the folding enthalpy is -31.8 kcal/mol.

As for GGCAATCGAAAGATCGCC (((.(((....))).))), the Tm in series [1] turned out to be 51 °C. In addition, the folding enthalpy in series [2] is -34.7 kcal/mol.

GGCAATGGAAACACTGCC ((((.((....)).)))): the Tm in series [1] worked out at 44 °C. The folding enthalpy in series [2] was -33.2 kcal/mol.

GGCACAGGAAACTGTACC ((.((((....)))).)): the Tm in series [1] was 44.3 °C. Further, the folding enthalpy in series [2] was -29.6 kcal/mol.

As to GGCACCCGAAAGGGAGCC (((.(((....))).))), the Tm in series [1] turned out to be 68.6 °C. Further, the folding enthalpy in series [2] is -32.6 kcal/mol.

Consider GGCACCGAAAGGTAGCC ((((((....))).))), for which, in series [1], the Tm was determined as 61.4 °C. Further, the folding enthalpy in series [2] is -36.9 kcal/mol.

Consider GGCACCGAAAGGTCCGCC ((((((....)))..))), for which, in series [1], the Tm turned out to be 55.2 °C. Moreover, in series [2], the folding enthalpy is -20.4 kcal/mol.

For the sequence GGCACCGAAAGGTTAGCC ((((((....)))..))), the Tm in series [1] stood at 50.8 °C. In series [2], the folding enthalpy was -28.9 kcal/mol.

With GGCACGGCGAAAGCCGCC (((..(((....)))))), the Tm in series [1] was 44.6 °C. Also, in series [2], the folding enthalpy was -8.23 kcal/mol.

Turning to GGCACGGGAAACCATGCC ((((.((....)).)))), the Tm in series [1] turned out to be 49.3 °C. The folding enthalpy in series [2] is -30.5 kcal/mol.

Consider GGCACTCCGAAAGGAGCC (((..(((....)))))), for which the Tm in series [1] came to 35.2 °C. Also, the folding enthalpy in series [2] is -9.55 kcal/mol.

Turning to GGCAGACCGAAAGGTGCC (((..(((....)))))), the Tm in series [1] worked out at 55.4 °C. In addition, the folding enthalpy in series [2] was -35 kcal/mol.

As to GGCAGAGGAAACTTTGCC ((((.((....)).)))), in series [1], the Tm came out at 48.6 °C. In series [2], the folding enthalpy was -35.5 kcal/mol.

In the case of GGCAGCGAAAGCTAAGCC ((((((....)))..))), the Tm in series [1] was 55.6 °C. For the same sequence, the folding enthalpy in series [2] is -25.2 kcal/mol.

As for GGCAGCGGAAACGCTGTC (.(((((....))))).), in series [1], the Tm came out at 67.2 °C. For the same sequence, the folding enthalpy in series [2] was -17.6 kcal/mol.

Consider GGCAGGGGAAACCCCACC ((..(((....)))..)), for which the Tm in series [1] was found to be 31.6 °C. Moreover, the folding enthalpy in series [2] is -16.5 kcal/mol.

Turning to GGCAGGGGAAACCCTGTC (.(((((....))))).), in series [1], the Tm stood at 55.9 °C. Moreover, the folding enthalpy in series [2] is -29.9 kcal/mol.

In the case of GGCAGTCCGAAAGGAGCC (((..(((....)))))), the Tm in series [1] stood at 47.4 °C. Besides, the folding enthalpy in series [2] is -22.1 kcal/mol.

For GGCAGTGGAAACATTGCC ((((.((....)).)))), the Tm in series [1] was determined as 52.2 °C. For the same sequence, the folding enthalpy in series [2] was -41.3 kcal/mol.
